For one series, the system named is Cryptococcus neoformans. The series is described as follows: Antimicrobial activity against Cryptococcus neoformans after 24 hrs. It is filed as functional. The essentials: (§1)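 Broth microdilution per NCCLS guidelines in MOPS-buffered RPMI 1640. Starting inoculum was 1-5 × 10^3 cfu/mL, and plates were incubated at 35 °C. MIC was read spectrophotometrically at 492 nm after 24–48 h for yeasts and 72–96 h for mycelial fungi.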

Series [1] deals with Trichophyton mentagrophytes. The series is described as follows: Antimicrobial activity against Trichophyton mentagrophytes after 72 to 96 hrs.
For another series, the system named is Candida albicans. In words: Antimicrobial activity against Candida albicans after 24 hrs. The format is functional. The essentials:
as §1

The subject of series [2] is L929. In words: Cytotoxicity against mouse L929 cells assessed as change in morphology at 6.25 ug/ml after 24 hrs […]. The format is cell-based. The note with it: l929, 24 h. The essentials:
(§2)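 L929 fibroblasts (serum-free RPMI, 37 °C, 5% CO2) were exposed to compound for 24 h, then fixed and stained with Giemsa for 30 min at 37 °C. Excess stain was washed off with PBS, plates were air-dried, and cell morphology was examined under a phase contrast microscope against untreated controls.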
On the technique in general: Tetrazolium assays rely on reduction of a dye to a coloured formazan, in cell work by metabolically active cells.

For the next series, the system named is Pseudomonas aeruginosa. The series is described as follows: Antimicrobial activity against Pseudomonas aeruginosa after 24 hrs. It is filed as functional. The essentials:
(§3)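 NCCLS microdilution in Mueller Hinton broth. Strains were grown 24 h on nutrient agar at 37 °C, suspended at about 1.0–2.0 × 10^7 cells/mL (McFarland-matched) in saline with 0.05% Tween 20, then diluted 100 µL into 10 mL medium. Compounds were taken from a 1 mg/mL DMSO stock as twofold dilutions, top final 50 µg/mL. Incubation was 35 °C in a moist, dark chamber, and MIC was read spectrophotometrically at 24 h.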

The subject of another series is Sporothrix schenckii. The series is described as follows: Antimicrobial activity against Sporothrix schenckii after 24 hrs. It is filed as functional. The essentials:
as §1

The test system of the next series is Candida parapsilosis. The series is described as follows: Antimicrobial activity against Candida parapsilosis ATCC 22019 after 24 hrs. It is filed as functional. The conditions noted are these: Lodderomyces parapsilosis, ATCC 22019, 24 h. The essentials:
as §1

Series [3] relates to L929. In words: Cytotoxicity against mouse L929 cells at 6.25 ug/ml after 24 hrs by MTT assay. The note with it: l929, 24 h. It is filed as cell-based. Summed up: (§4)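 L929 mouse fibroblasts were grown in RPMI 1640 with 10% FBS at 37 °C under 5% CO2 and seeded at 1.0 × 10^5 cells/mL. At 80% confluence the medium was switched to serum-free RPMI, and cells were exposed 24 h to 0.09–25 µg/mL in twofold steps. After PBS washes, cells got 0.5 mg/mL MTT for 4 h at 37 °C, then DMSO for 30 min at room temperature. Viability was calculated as (A570−A630) relative to untreated cells.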

Series [4] concerns Aspergillus fumigatus. The series is described as follows: Antimicrobial activity against Aspergillus fumigatus after 72 to 96 hrs.
For series [5], the system named is L929. In words: Cytotoxicity against mouse L929 cells assessed as change in cellular morphology at 12.5 to 25 ug/ml after 24 hrs […]. The format is cell-based. The conditions noted are these: l929, 24 h. Summed up:
as §2

The test system of another series is Escherichia coli. The series is described as follows: Antimicrobial activity against Escherichia coli after 24 hrs. The format is functional. Summed up:
as §3

The test system of the next series is Staphylococcus aureus. The series is described as follows: Antimicrobial activity against Staphylococcus aureus after 24 hrs. It is filed as functional. The essentials: as §3
A further series deals with Klebsiella pneumoniae. In words: Antimicrobial activity against Klebsiella pneumoniae after 24 hrs. It is filed as functional. The essentials:
as §3

The nature of series [6]: Cytotoxicity against mouse L929 cells assessed as viability at 12.5 to 25 ug/ml after 24 hrs by MTT assay. The format is cell-based. The note with it: read-out: Activity. The essentials:
as §4

Series [7] concerns Trichophyton mentagrophytes. The series is described as follows: Antimicrobial activity against Trichophyton mentagrophytes after 24 hrs. The format is functional.
In series [8] the test system is Aspergillus fumigatus. The series is described as follows: Antimicrobial activity against Aspergillus fumigatus after 24 hrs. The format is functional.

SMILES strings stand for the structures. Converted amounts (≈) assume the structure as drawn. Bounds are passed on as bounds.

For the compound `Clc1ccc2c(c1)CN(c1ccccc1Cl)CO2`, the MIC (in general, the lowest concentration found to suppress growth) was 12.5 µg/mL (≈ 44.6 µM) against Cryptococcus neoformans; 3.12 µg/mL (≈ 11.1 µM) in series [1]; 12.5 µg/mL (≈ 44.6 µM) in the series with Candida albicans; over 50 µg/mL in the series on Pseudomonas aeruginosa; 6.25 µg/mL (≈ 22.3 µM) in the series with Sporothrix schenckii; 25 µg/mL (≈ 89.2 µM) in the series with Candida parapsilosis. The MIC is 25 µg/mL (≈ 89.2 µM) in the series on Aspergillus fumigatus [4], over 50 µg/mL against Escherichia coli, 6.25 µg/mL (≈ 22.3 µM) in the series with Staphylococcus aureus and over 50 µg/mL in the series on Klebsiella pneumoniae. Besides, the Activity result is recorded as “Non-toxic” with L929 [2], “Non-toxic” in the series on L929 [3] and “Toxic” with L929 [5]. Also, the viability at 24 h in series [6] was over 90%.
In the case of `Clc1ccc2c(c1)CN(CCN1COc3ccc(Cl)cc3C1)CO2`, the MIC in the series with Cryptococcus neoformans was 12.5 µg/mL (≈ 34.2 µM); in [1], 3.12 µg/mL (≈ 8.54 µM); with Candida albicans, 12.5 µg/mL (≈ 34.2 µM); with Pseudomonas aeruginosa it was over 50 µg/mL; in the series on Sporothrix schenckii, 6.25 µg/mL (≈ 17.1 µM); in the series on Candida parapsilosis, 25 µg/mL (≈ 68.4 µM). Also, the MIC was 50 µg/mL (≈ 137 µM) against Aspergillus fumigatus [4], over 50 µg/mL in the series on Escherichia coli, 12.5 µg/mL (≈ 34.2 µM) with Staphylococcus aureus and over 50 µg/mL against Klebsiella pneumoniae. The Activity entry in the series with L929 [2] was “Non-toxic”; with L929 [3], “Non-toxic”; in the series on L929 [5], “Toxic”. In addition, the viability at 24 h in series [6] is over 90%.
Consider `Clc1ccccc1N1COc2c(Cl)ccc(Cl)c2C1`, for which the MIC against Cryptococcus neoformans is 50 µg/mL (≈ 159 µM); in series [1], 12.5 µg/mL (≈ 39.7 µM); with Candida albicans, over 50 µg/mL; in the series with Pseudomonas aeruginosa it was 50 µg/mL (≈ 159 µM); in the series with Sporothrix schenckii, 12.5 µg/mL (≈ 39.7 µM); against Candida parapsilosis it was 50 µg/mL (≈ 159 µM). Also, the minimal inhibitory concentration (MIC) is 50 µg/mL (≈ 159 µM) against Aspergillus fumigatus [4], over 50 µg/mL against Escherichia coli, 12.5 µg/mL (≈ 39.7 µM) with Staphylococcus aureus and 6.25 µg/mL (≈ 19.9 µM) against Klebsiella pneumoniae. Besides, the values for the Activity entry in the series on L929 [2], in the series with L929 [3] and in the series with L929 [5] were “Non-toxic”, “Non-toxic” and “Toxic”, respectively. The viability at 24 h in [6] is over 90%.
In the case of `Cc1ccc2c(c1)CN(c1ccc(Cl)cc1)CO2`, the MIC worked out at 12.5 µg/mL (≈ 48.1 µM) in series [7]; 25 µg/mL (≈ 96.3 µM) in the series with Cryptococcus neoformans; 50 µg/mL (≈ 193 µM) in the series with Candida albicans; 25 µg/mL (≈ 96.3 µM) against Aspergillus fumigatus [8]; 50 µg/mL (≈ 193 µM) in the series on Pseudomonas aeruginosa; 12.5 µg/mL (≈ 48.1 µM) against Sporothrix schenckii. Further, the minimum inhibitory concentration (MIC) against Candida parapsilosis was 50 µg/mL (≈ 193 µM); with Escherichia coli, over 50 µg/mL; in the series on Staphylococcus aureus, 25 µg/mL (≈ 96.3 µM); against Klebsiella pneumoniae, 25 µg/mL (≈ 96.3 µM).
Regarding `Clc1cc(Cl)c2c(c1)CN(CCN1COc3c(Cl)cc(Cl)cc3C1)CO2`, the minimum inhibitory concentration (MIC) was 25 µg/mL (≈ 57.6 µM) against Cryptococcus neoformans; 25 µg/mL (≈ 57.6 µM) in series [1]; 50 µg/mL (≈ 115 µM) against Candida albicans; over 50 µg/mL against Pseudomonas aeruginosa; over 50 µg/mL against Sporothrix schenckii; 50 µg/mL (≈ 115 µM) in the series on Candida parapsilosis. Further, the MIC was 50 µg/mL (≈ 115 µM) with Aspergillus fumigatus [4], over 50 µg/mL in the series with Escherichia coli, 0.39 µg/mL (≈ 0.898 µM) against Staphylococcus aureus and 1.56 µg/mL (≈ 3.59 µM) in the series with Klebsiella pneumoniae. Moreover, the Activity result with L929 [2] is reported as “Non-toxic”; in the series with L929 [3] it was “Non-toxic”; in the series with L929 [5], “Toxic”. The viability at 24 h in [6] is over 90%.
As for `Cc1ccc2c(c1)CN(c1ccc(F)cc1)CO2`, the MIC in series [7] was 25 µg/mL (≈ 103 µM); against Cryptococcus neoformans, 50 µg/mL (≈ 206 µM); in the series with Candida albicans, over 50 µg/mL; in the series with Aspergillus fumigatus [8], over 50 µg/mL; in the series on Pseudomonas aeruginosa it was 50 µg/mL (≈ 206 µM); in the series with Sporothrix schenckii, 25 µg/mL (≈ 103 µM). Moreover, the MIC in the series with Candida parapsilosis is over 50 µg/mL; with Escherichia coli it was 50 µg/mL (≈ 206 µM); against Staphylococcus aureus it was 50 µg/mL (≈ 206 µM); with Klebsiella pneumoniae, 50 µg/mL (≈ 206 µM).
As for `Cc1ccc(N2COc3ccc(C)cc3C2)cc1`, the minimal inhibitory concentration (MIC) with Cryptococcus neoformans was 50 µg/mL (≈ 209 µM); in series [1], 12.5 µg/mL (≈ 52.2 µM); with Candida albicans it was 50 µg/mL (≈ 209 µM); with Pseudomonas aeruginosa it was over 50 µg/mL; in the series on Sporothrix schenckii, 12.5 µg/mL (≈ 52.2 µM); against Candida parapsilosis, 50 µg/mL (≈ 209 µM). Also, the MIC came out at 50 µg/mL (≈ 209 µM) against Aspergillus fumigatus [4], 25 µg/mL (≈ 104 µM) in the series with Escherichia coli, 25 µg/mL (≈ 104 µM) with Staphylococcus aureus and 50 µg/mL (≈ 209 µM) in the series with Klebsiella pneumoniae.
Regarding `Fc1ccc(N2COc3ccc4ccccc4c3C2)cc1`, the MIC against Cryptococcus neoformans was 50 µg/mL (≈ 179 µM); in series [1], 25 µg/mL (≈ 89.5 µM); with Candida albicans, over 50 µg/mL; in the series with Pseudomonas aeruginosa it was 50 µg/mL (≈ 179 µM); against Sporothrix schenckii it was 50 µg/mL (≈ 179 µM); with Candida parapsilosis, over 50 µg/mL. For the same compound, the MIC was over 50 µg/mL in the series on Aspergillus fumigatus [4], over 50 µg/mL against Escherichia coli, over 50 µg/mL against Staphylococcus aureus and 50 µg/mL (≈ 179 µM) in the series on Klebsiella pneumoniae.
In the case of `Clc1ccc2c(c1)CN(c1ccccc1)CO2`, the MIC in the series on Cryptococcus neoformans was 50 µg/mL (≈ 203 µM); in [1] it was 12.5 µg/mL (≈ 50.9 µM); with Candida albicans, 50 µg/mL (≈ 203 µM); against Pseudomonas aeruginosa, over 50 µg/mL; against Sporothrix schenckii, 6.25 µg/mL (≈ 25.4 µM); in the series on Candida parapsilosis, 50 µg/mL (≈ 203 µM). For the same compound, the MIC with Aspergillus fumigatus [4] amounted to 25 µg/mL (≈ 102 µM); in the series with Escherichia coli, 12.5 µg/mL (≈ 50.9 µM); with Staphylococcus aureus, 25 µg/mL (≈ 102 µM); against Klebsiella pneumoniae it was 50 µg/mL (≈ 203 µM).
On to `Clc1ccc(N2COc3ccc4ccccc4c3C2)c(Cl)c1`, for which the MIC with Cryptococcus neoformans is over 50 µg/mL; in series [1], 50 µg/mL (≈ 151 µM); in the series on Candida albicans, over 50 µg/mL; in the series with Pseudomonas aeruginosa, over 50 µg/mL; with Sporothrix schenckii, over 50 µg/mL; in the series with Candida parapsilosis it was over 50 µg/mL. Moreover, the minimal inhibitory concentration (MIC) against Aspergillus fumigatus [4], in the series on Escherichia coli, with Staphylococcus aureus and with Klebsiella pneumoniae was over 50 µg/mL each time.

These data come from ChEMBL document CHEMBL1157043, “An eco-friendly synthesis and antimicrobial activities of dihydro-2H-benzo- and naphtho-1,3-oxazine derivatives” (Eur J Med Chem, 2010).
